This note sets out measurements from ChEMBL document CHEMBL1153707 (Eur J Med Chem, 2010).

The target in experiment [1] is Glycogen synthase kinase-3 (Homo sapiens, UniProt P49840+P49841). The experiment in a line: Inhibition of human GSK3alpha/ GSK3-beta. The format is protein assay.
Experiment [2] has as its target Casein kinase I isoform alpha/subunit beta (Homo sapiens, UniProt P48729+P67870). Nature of the experiment: Inhibition of human CK1-alpha/CK2beta. In kind it is protein-complex assay.
For experiment [3], the target named is Cyclin-dependent kinase 5/CDK5 activator 1 (Homo sapiens, UniProt Q00535). Nature of the experiment: Inhibition of human CDK5/p25. The format is protein-complex assay. The gist of the method: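 CDK5/p25 kinase activity measured with 15 ATP and histone H1 as protein substrate; IC50 derived from dose-response curves.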
Chain of Cyclin-dependent kinase 5/CDK5 activator 1 (Q00535 whole entry): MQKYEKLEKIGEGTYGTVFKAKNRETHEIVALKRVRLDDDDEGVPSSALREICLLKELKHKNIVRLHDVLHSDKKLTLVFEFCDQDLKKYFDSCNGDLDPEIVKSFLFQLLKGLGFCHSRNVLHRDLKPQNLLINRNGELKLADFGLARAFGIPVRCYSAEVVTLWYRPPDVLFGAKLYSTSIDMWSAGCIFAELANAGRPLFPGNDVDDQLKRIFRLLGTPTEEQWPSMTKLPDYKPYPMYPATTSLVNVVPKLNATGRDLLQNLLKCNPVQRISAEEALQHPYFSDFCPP
Chain of Cyclin-dependent kinase 5/CDK5 activator 1 (Q15078 whole entry, further chain): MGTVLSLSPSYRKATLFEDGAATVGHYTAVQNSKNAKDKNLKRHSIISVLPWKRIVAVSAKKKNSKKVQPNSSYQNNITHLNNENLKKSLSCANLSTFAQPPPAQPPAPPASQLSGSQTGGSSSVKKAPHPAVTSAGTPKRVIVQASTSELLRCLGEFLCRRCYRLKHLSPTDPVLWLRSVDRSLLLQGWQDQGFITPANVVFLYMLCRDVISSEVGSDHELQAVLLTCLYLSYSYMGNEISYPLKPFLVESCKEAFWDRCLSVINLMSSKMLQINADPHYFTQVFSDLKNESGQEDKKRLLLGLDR
The subject of another experiment is SF-268. Nature of the experiment: Cytotoxicity against human SF268 cells. The format is functional.

Chain of Casein kinase I isoform alpha/subunit beta (P67870 whole entry, canonical isoform): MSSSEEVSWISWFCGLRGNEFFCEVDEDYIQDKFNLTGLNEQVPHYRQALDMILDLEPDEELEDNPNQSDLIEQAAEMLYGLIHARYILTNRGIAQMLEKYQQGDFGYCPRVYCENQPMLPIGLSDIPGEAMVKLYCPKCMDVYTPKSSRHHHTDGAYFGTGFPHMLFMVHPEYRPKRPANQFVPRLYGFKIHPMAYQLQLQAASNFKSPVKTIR
Chain of Casein kinase I isoform alpha/subunit beta (P48729 whole entry, canonical isoform): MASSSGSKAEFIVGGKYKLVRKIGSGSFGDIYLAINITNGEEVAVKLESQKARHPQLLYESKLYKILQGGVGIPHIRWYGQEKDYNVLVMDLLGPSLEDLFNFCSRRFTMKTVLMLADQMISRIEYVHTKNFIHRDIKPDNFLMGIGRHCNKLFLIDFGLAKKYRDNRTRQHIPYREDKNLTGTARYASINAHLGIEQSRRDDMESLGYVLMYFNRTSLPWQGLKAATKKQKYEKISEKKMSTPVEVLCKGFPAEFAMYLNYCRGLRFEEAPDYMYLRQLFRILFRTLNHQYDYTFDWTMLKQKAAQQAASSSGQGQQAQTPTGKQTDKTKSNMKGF

In general, IC50 refers to the concentration that inhibits the measured activity by half. Turning to `CN1C(=O)/C(=C/c2ccc3c(c2)OCO3)N=C1NCCNCc1ccc(Cl)cc1`, the IC50 in experiment [1], in experiment [2] and in experiment [3] was greater than 100 µM each time.

With `CN1C(=O)/C(=C/c2ccc3c(c2)OCO3)N=C1NCC/N=C/c1ccc2c(c1)OCC2`, the 50% inhibitory concentration (IC50) is 15 µM in experiment [1], greater than 100 µM in experiment [2] and greater than 100 µM in experiment [3].

In the case of `CN1C(=O)/C(=C/c2ccc3c(c2)OCO3)N=C1NCC/N=C/c1ccc(Cl)cc1`, the half-maximal inhibitory concentration (IC50) in experiment [1], in experiment [2] and in experiment [3] was greater than 100 µM each time.

Regarding `COc1cc(/C=N/CCNC2=N/C(=C\c3ccc4c(c3)OCO4)C(=O)N2C)cc(OC)c1OC`, the IC50 in experiment [1], in experiment [2] and in experiment [3] was greater than 100 µM throughout.

Consider `CN1C(=O)/C(=C/c2ccc3c(c2)OCO3)N=C1NCCNCc1ccc2c(c1)OCC2`, for which the half-maximal inhibitory concentration (IC50) in experiment [1] was greater than 10 µM; in experiment [2] it was greater than 100 µM; in experiment [3] it was greater than 100 µM.

For `CN1C(=O)/C(=C/c2ccc3c(c2)OCO3)N=C1NCCNCc1ccc2c(c1)OCCO2`, the figures for the IC50 in experiment [1], in experiment [2] and in experiment [3] were greater than 10 µM, greater than 100 µM and greater than 100 µM, respectively.

In the case of `COc1ccc(CNCCNC2=N/C(=C\c3ccc4c(c3)OCO4)C(=O)N2C)cc1`, the results for the 50% inhibitory concentration (IC50) in experiment [1], in experiment [2] and in experiment [3] were greater than 10 µM, greater than 100 µM and greater than 100 µM, respectively.

Turning to `CN1C(=O)/C(=C/c2ccc3c(c2)OCO3)N=C1NCCNCc1ccc([N+](=O)[O-])cc1`, the IC50 in experiment [1], in experiment [2] and in experiment [3] was greater than 100 µM each time.

Turning to `COc1cc(CNCCNC2=N/C(=C\c3ccc4c(c3)OCO4)C(=O)N2C)cc(OC)c1OC`, the half-inhibitory concentration (IC50) in experiment [1], in experiment [2] and in experiment [3] was greater than 100 µM throughout.

`CN1C(=O)/C(=C/c2ccc3c(c2)OCO3)N=C1NCCN.Cl`: the IC50 in experiment [1] is 1.4 µM; in experiment [2], greater than 100 µM; in experiment [3], greater than 100 µM.

As for `CN1C(=O)/C(=C/c2ccc3c(c2)OCO3)N=C1NCC/N=C/c1ccccc1`, the 50% inhibitory concentration (IC50) in experiment [1] is 7 µM; in experiment [2] it was greater than 100 µM; in experiment [3] it was greater than 100 µM.

Regarding `CN1C(=O)/C(=C/c2ccc3c(c2)OCO3)N=C1NCC/N=C/c1ccc2c(c1)OCCO2`, the half-inhibitory concentration (IC50) in experiment [1] is 38 µM; in experiment [2], greater than 100 µM; in experiment [3], greater than 100 µM.

With `COc1ccc(/C=N/CCNC2=N/C(=C\c3ccc4c(c3)OCO4)C(=O)N2C)cc1`, the results for the IC50 in experiment [1], in experiment [2] and in experiment [3] were 7.3 µM, greater than 100 µM and greater than 100 µM, respectively.

Turning to `CN1C(=O)/C(=C/c2ccc3c(c2)OCO3)N=C1NCC/N=C/c1ccc([N+](=O)[O-])cc1`, the IC50 in experiment [1], in experiment [2] and in experiment [3] was greater than 100 µM in each case.

Take `CN1C(=O)/C(=C/c2ccc3c(c2)OCO3)N=C1NCC/N=C/c1ccc2c(c1)OCO2`: the IC50 in experiment [1] was 0.86 µM; in experiment [2], greater than 100 µM; in experiment [3], greater than 100 µM.

As for `CN1C(=O)/C(=C/c2ccc3c(c2)OCO3)N=C1NCCNCc1ccccc1`, the concentration for half-maximal inhibition (IC50) in experiment [1] is greater than 10 µM; in experiment [2], greater than 100 µM; in experiment [3], greater than 100 µM.

Consider `CN1C(=O)/C(=C/c2ccc3c(c2)OCO3)N=C1NCCNCc1ccc2c(c1)OCO2`, for which the IC50 in experiment [1] is greater than 10 µM; in experiment [2], greater than 100 µM; in experiment [3] it was greater than 100 µM.

For the compound `CN1C(=O)/C(=C/c2ccc3c(c2)OCO3)N=C1N` [LEUCETTAMINE B], the values for the half-maximal inhibitory concentration (IC50) in experiment [1] and in experiment [2] were 15 µM and greater than 100 µM, respectively.

Usually GI50 stands for the concentration at which growth is held to half of that of the control. A lower GI50 goes with more potent growth inhibition. With `COc1cc(/C=C2\N=C(N)NC2=O)ccc1O` [POLYANDROCARPAMINE A], the 50% growth inhibitory concentration (GI50) in the experiment on SF-268 came out at 65 µM.
